The results in this text go back to ChEMBL document CHEMBL5661984, “Allosteric ligands for the pharmacologically dark receptors GPR68 and GPR65” (Nature, 2015).

Active and inactive are the calls of the source.

Data set [1] is described as follows: Toxicity in C57BL/6 mouse assessed as decreased contextual memory retrieval. Conditions: in vivo. Summed up: (§1)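 Fear conditioning in wild-type and GPR68 KO C57BL/6J congenic mice. Training was 8 min: 3 pairings of a 30-s, 90 dB, 5 kHz tone with a 2-s, 0.6 mA foot shock. Context freezing scored at 24 h over 5 min; cue test at 48 h over 6 min. Freezing defined as no movement for 0.5 s. Compound 10 mg/kg in 10% Tween 80 or saline, 30 min before training. n=6–8 per group. Two-way ANOVA with Bonferroni post-hoc test.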

A further data set deals with Adenosine receptor A2a (Homo sapiens, UniProt P29274). The experiment in a line: Antagonist activity against A2A adenosine receptor (unknown origin) transfected in human HEK293T cells assessed as inhibition constant […] by luminescence counter analysis. In kind it is functional, cell-based.
Another data set is filed under the species Mus musculus. Put plainly: […] activity against GPR68 knockout C57BL/6 mouse assessed as contextual memory retrieval. It counts as functional, organism-based. Put shortly: as §1
Data set [2] is described as follows: Positive allosteric modulator activity at GPR68 R189L mutant expressed in human HEK293T cells assessed as cAMP production in presence of H+ proton by Split-luciferase based luminescence counter analysis (reference value: 1.4 %). Conditions: HEK-293T, condition central nervous system disease. Summed up: (§2)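 Proton concentration-response of GPR68 (wild type or E160A/K/Q, R189L/M, H269F mutants) in transiently transfected HEK293-T cells. Read-out: GloSensor cAMP, with luciferin loading 90 min at 37°C at pH 8.4. Run with and without increasing modulator concentrations; 20 min at room temperature before luminescence. Proton KA fixed to the proton EC50 without modulator. KB, τA, α, β fitted globally with an operational allosteric model. n=4.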

Data set [3] can be described thus: Positive allosteric modulator activity at GPR68 E160K mutant expressed in human HEK293T cells assessed as cAMP production in presence of H+ proton by Split-luciferase based luminescence counter analysis (reference value: 24.6+/-2.7 %). Conditions: HEK-293T, condition central nervous system disease. Put shortly: as §2
The nature of data set [4]: Positive allosteric modulator activity at GPR68 R189M mutant transfected in human HEK293T cells assessed as proton-mediated calcium release at 10 uM incubated for 10 mins by Fluo-4 Direct calcium dye based FLIPR assay (reference value: 1.43 +/- 0.01 %). Conditions: HEK-293T, condition central nervous system disease.
Data set [5] can be described thus: Positive allosteric modulator activity at GPR68 E160A mutant expressed in human HEK293T cells assessed as cAMP production in presence of H+ proton by Split-luciferase based luminescence counter analysis (reference value: 7.34+/-0.05). It counts as cell-based. The following applies: HEK-293T. Put shortly:
as §2

Data set [6] is described as follows: Positive allosteric modulator activity at GPR68 E160K mutant transfected in human HEK293T cells assessed as proton-mediated calcium release at 10 uM incubated for 10 mins by Fluo-4 Direct calcium dye based FLIPR assay (reference value: 6.79 +/- 0.02). It counts as cell-based. The following applies: HEK-293T.
Data set [7] deals with G-protein coupled receptor 68 (Homo sapiens, UniProt Q15743). Put plainly: Positive allosteric modulator activity at GPR68 expressed in human HEK293T cells assessed as proton-mediated phosphatidylinositol hydrolysis on pH 8.4 at 10 uM incubated for 20 mins by TriLuxMicroBeta counter analysis. The following applies: filed as positive allosteric modulator. In kind it is functional, cell-based. Put shortly: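 GPR68-transfected HEK293-T cells labeled overnight with 3H-inositol (1 μCi/well) in inositol-free DMEM with 5% dialyzed FBS. Treated for 20 min at pH 8.4 in HBSS with 10 mM HEPES, 10 mM MES and 20 mM LiCl, compound at 10 μM. Extracted with 50 mM ice-cold formic acid, 30 min at 4°C. Captured on YSi beads and counted (cpm/well). n=3. 4-parameter logistic fit.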

The target in data set [8] is 5-hydroxytryptamine receptor 2B (Homo sapiens, UniProt P41595). The experiment in a line: Antagonist activity against 5-HT2B […] receptor (unknown origin) transfected in human HEK293T cells assessed as inhibition constant incubated for 15 mins by luminescence counter analysis. It counts as functional, cell-based.
Data set [9] can be described thus: Positive allosteric modulator activity at GPR68 R189L mutant transfected in human HEK293T cells assessed as proton-mediated calcium release at 10 uM incubated for 10 mins by Fluo-4 Direct calcium dye based FLIPR assay (reference value: 6.85 +/- 0.02). Conditions: HEK-293T. In kind it is cell-based.
The nature of data set [10]: Toxicity in C57BL/6 mouse assessed as cued memory retrieval by Morris water maze test. The following applies: in vivo.
Data set [11] can be described thus: Positive allosteric modulator activity at GPR68 R189M mutant expressed in human HEK293T cells assessed as cAMP production in presence of H+ proton by Split-luciferase based luminescence counter analysis (reference value: 3.7 %). The following applies: HEK-293T, condition central nervous system disease. Summed up: as §2

5-hydroxytryptamine receptor 2B, sequence (P41595 whole entry): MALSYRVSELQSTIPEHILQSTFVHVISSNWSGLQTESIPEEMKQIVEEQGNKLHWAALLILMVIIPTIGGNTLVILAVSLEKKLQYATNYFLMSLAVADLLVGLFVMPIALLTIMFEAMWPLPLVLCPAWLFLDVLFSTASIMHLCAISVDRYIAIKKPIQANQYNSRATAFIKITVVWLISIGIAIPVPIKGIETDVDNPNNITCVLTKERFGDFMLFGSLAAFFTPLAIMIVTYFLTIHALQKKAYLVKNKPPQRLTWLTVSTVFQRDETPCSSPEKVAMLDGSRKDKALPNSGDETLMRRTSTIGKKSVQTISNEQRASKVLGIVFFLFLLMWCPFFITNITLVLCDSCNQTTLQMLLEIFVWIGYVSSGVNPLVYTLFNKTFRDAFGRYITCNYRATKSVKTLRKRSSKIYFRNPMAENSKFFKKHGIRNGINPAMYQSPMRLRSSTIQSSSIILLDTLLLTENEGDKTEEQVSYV
G-protein coupled receptor 68, sequence (Q15743 whole entry): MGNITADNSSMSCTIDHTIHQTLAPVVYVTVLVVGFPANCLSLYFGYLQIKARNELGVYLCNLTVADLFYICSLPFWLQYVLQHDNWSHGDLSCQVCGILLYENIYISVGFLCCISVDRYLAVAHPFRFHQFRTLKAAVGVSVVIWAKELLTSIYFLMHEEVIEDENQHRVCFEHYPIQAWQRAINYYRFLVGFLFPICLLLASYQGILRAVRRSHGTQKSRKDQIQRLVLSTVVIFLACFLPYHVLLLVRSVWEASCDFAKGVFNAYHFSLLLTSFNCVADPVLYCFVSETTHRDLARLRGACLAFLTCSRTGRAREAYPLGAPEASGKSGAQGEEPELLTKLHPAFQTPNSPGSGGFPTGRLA
Adenosine receptor A2a, sequence (P29274 whole entry): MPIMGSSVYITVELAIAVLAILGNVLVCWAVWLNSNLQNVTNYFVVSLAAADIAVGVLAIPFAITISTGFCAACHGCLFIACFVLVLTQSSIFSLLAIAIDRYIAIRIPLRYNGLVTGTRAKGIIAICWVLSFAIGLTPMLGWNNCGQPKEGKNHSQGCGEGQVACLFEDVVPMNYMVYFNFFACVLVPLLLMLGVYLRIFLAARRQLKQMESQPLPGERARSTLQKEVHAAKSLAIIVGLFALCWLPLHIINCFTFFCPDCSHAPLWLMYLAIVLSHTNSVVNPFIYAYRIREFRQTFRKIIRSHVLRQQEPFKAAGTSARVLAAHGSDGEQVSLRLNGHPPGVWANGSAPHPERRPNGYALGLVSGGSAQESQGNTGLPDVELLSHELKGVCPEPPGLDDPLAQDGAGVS

As to `Nc1nc(NCc2ccccc2)nc(-c2ccccc2CO)n1` [Ogerin], the Activity entry in data set [1] is on record as “Toxic”; in [10], “Non-Toxic”. The results for the Ki (on Adenosine receptor A2a; in data set [8]) were 220 nM and 736 nM, respectively. Further, in the data set listed under Mus musculus, the outcome was inactive. The Emax was 5.3% in [2], 42.6% in data set [3] and 10% in data set [11]. The Emax at 10 µM in [4] stood at 1.36%. The results for the EC50 in data set [5], in data set [6] and in data set [9] were 11.7 nM, 151 nM and 87.1 nM, respectively. The outcome in data set [7] was Active.
